Source: PubChem
Most compounds without a hit are left out; they make up all but 2.1% or so of the library.
Beta2AR agonist: activates human beta-2 adrenergic receptor causing internalization. Am2.2-beta2AR cells, FAP receptor internalization, flow cytometry. response, % (concentration not given with the values). 340,000 compounds, 0.43% hits. AID 504454;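 active means response above a set limit, near 3 SD of response in nonfluorescent compounds, cut at about 42% in these data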
Cardio protect: modulators protecting cardiomyocytes from myocardial damage; protection from H2O2 cell death, % at 20 µM; AID 588492; H9c2 cardiomyocytes, H2O2 injury protection, ATPLite, 2 h; 360,000 compounds, 0.63% hits;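 active means compounds giving at least 50% protection of heart cells from peroxide-induced death in the single-dose screen, raw or plate-pattern-corrected value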;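 further: 0% = DMSO wells with peroxide and 100% = DMSO wells without peroxide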
aDG glyco act: increases alpha dystroglycan glycosylation. AID 624168. Pro5-aDG cells, alpha-DG glycosylation AlphaScreen (IIH6); 0% Pro5, 100% B10-LARGE cell signal. activation, % at 10 µM. 360,000 compounds, 0.22% hits;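 active means activation of at least 8% versus controls, or a plate z-score of at least 8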;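 further: Pro5 are CHO cells carrying HIG-tagged alpha-DG that lacks glycosylation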
PfGluPho inh: PfG6PD (Plasmodium falciparum) enzyme inhibition | PfGluPho enzyme, NADPH resazurin-diaphorase fluorescence | inhibition, % at 20 µM | 350,000 compounds, 0.78% hits | AID 504690;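 active means inhibition reaching at least a set limit at 20 µM in the primary screen, cut at about 59% in these data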;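 further: 0% = DMSO wells with substrate and 100% = DMSO wells lacking glucose-6-phosphate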
UCH37 inh: inhibitors of human deubiquitinating enzyme UCH37; Q9Y5K5; purified proteasome/UCH37, Ub-AMC cleavage fluorescence; inhibition, % (test concentration not listed); 330,000 compounds, 0.33% hits; AID 588478;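 active means mean inhibition over replicate wells above about 20%, limit read from the data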;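 further: 0% = compound-free wells with enzyme and 100% = wells lacking proteasome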
Target sequence (Q9Y5K5 whole entry, looked up): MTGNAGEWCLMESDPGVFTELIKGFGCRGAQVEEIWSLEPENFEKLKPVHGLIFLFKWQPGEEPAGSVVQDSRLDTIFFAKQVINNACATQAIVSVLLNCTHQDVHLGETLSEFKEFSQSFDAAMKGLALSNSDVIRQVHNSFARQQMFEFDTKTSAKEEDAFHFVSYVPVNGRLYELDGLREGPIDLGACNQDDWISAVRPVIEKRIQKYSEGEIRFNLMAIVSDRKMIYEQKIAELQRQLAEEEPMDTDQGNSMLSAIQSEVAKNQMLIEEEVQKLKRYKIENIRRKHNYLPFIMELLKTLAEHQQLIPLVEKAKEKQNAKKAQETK
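assay system = human UCH37 enzyme supplied as purified proteasome complex | amount = proteasome at 0.15 nM in the dispensed enzyme solution | schedule = 30 min compound-proteasome preincubation then 25 min substrate reaction, room temperature | measured by = fluorescence, ex 355 nm, em 460 nm | benchmarks = no-proteasome wells (full inhibition) and compound-free wells (no inhibition)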
HKDC1 inhibitor: inhibitors of human hexokinase HKDC1; inhibition, % at 20 µM; 340,000 compounds, 0.16% hits; recombinant HKDC1, G6PDH/diaphorase resazurin coupled fluorescence; Q2TB90;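 active means inhibition above about 35% when tested at 20 µM, limit read from the data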;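 further: plate controls were DMSO wells with enzyme for no effect and DMSO wells lacking enzyme for full effect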
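test system = in-house recombinant HK5 (HKDC1) enzyme | amount = HKDC1 at 5 µg/mL | control set = DMSO-enzyme wells negative, buffer-substituted wells positive | compound = one dose of 20 µM, 1% DMSO | schedule = reaction time 90 min, room temperature, protected from light | technique = resorufin fluorescence at 613 nm | reagent = glucose with 1 mM ATP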
B2AR ag CP1: activates human beta-2 adrenergic receptor; percent response (surface receptor), % at 10 µM; shares compounds with Beta2AR agonist; AID 540358; 1,100 compounds, 25% hits; Am2.2-beta2AR cells, FAP surface receptor, flow cytometry; active compounds read low;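 active means surface receptor percent response at or below 58%, roughly 3 SD from nonfluorescent compounds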
B2AR FAP counter: flagged in Am2.2 fluorescence counterscreen for beta-2AR agonists | shares compounds with Beta2AR agonist | Am2.2 cells, FAP fluorogen flow cytometry; active compounds read low | calls only at 10 µM | 1,100 tested, under 10 active | AID 588765;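 active means percent response below a set limit in fluorescence channel 1 and below 50% in channel 8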
Active calls of the source: *; i = inactive; / = no result shown; ! = a repeat was not active.

SMILES	Beta2AR agonist	Cardio protect	aDG glyco act	PfGluPho inh	UCH37 inh	HKDC1 inhibitor	B2AR ag CP1	B2AR FAP counter
COc1cccc(-c2ccc(NC(=O)C3CCCN(Cc4ccccn4)C3)cc2)c1 (stereo not drawn)	/	5	0	14	/	/	106	i
COc1ccc(C(CCNC(C)c2ccccc2)c2ccc(F)cc2)cc1 (stereo not drawn)	42*	-17	0	-10	7	10	99	i
O=C(OCc1ccccc1)N1CCC2CC1c1ccc(Cl)cc12 (stereo not drawn)	/	-21	1	-8	/	/	/	/
O=C1C2C3C=CC(C4CC34)C2C(=O)N1N=Cc1ccc(-c2ccc(F)cc2[N+](=O)[O-])o1 (stereo not drawn)	/	/	/	/	4	/	/	/
CCc1nc(SCC(=O)NCc2ccccc2)c2c(=O)n(C)c(=O)n(C)c2n1	5	38	0	0	2	-6	/	/
Cc1ccccc1OCC(=O)NN=Cc1cn(Cc2ccccc2)c2ccccc12	/	/	/	/	-2	/	/	/
C1CCCCCC2(CCCCC1)OCC(CN1CCOCC1)O2 (stereo not drawn)	-2	-9	0	-6	5	-7	/	/
COC(=O)c1ccc2nc(-c3ccc4c(c3)OCO4)cn2c1	2	-27	1	20	-30	-5	/	/
COc1ccc(N2C(=O)CS/C2=N\C(=S)Nc2ccccc2)cc1	0	1	1	14	/	-3	92	i
CC(=NNC(=O)CNC(=O)Cc1ccc(Cl)cc1)c1ccco1	/	/	/	/	1	/	/	/
Cc1ccc(C=Nn2cnnc2)s1	/	/	/	/	6	/	/	/
COc1cc(NC(=O)c2ccc3c(c2)OCO3)ccc1NC(=O)c1ccco1	-1	3	0	-4	-38	-1	112	i
Cc1ccc2nc(Cl)c(C=NNC(=O)c3ccccc3O)cc2c1	/	/	/	/	-6	/	/	/
Cc1ccnn1CC(=O)NN=Cc1cn[nH]c1-c1ccc(F)cc1	/	/	/	/	6	/	/	/
O=C(CCCCCn1c(=O)[nH]c2ccsc2c1=O)NCc1ccc(F)cc1	109*	-3	0	-12	1	-6	1.5*	i
CC(=O)Nc1ccc(Nc2cc(C)nc3c(-c4ccccc4)c(C)nn23)cc1	-7	2	0	4	-126	-2	/	/
CCCCN(CCCC)C(=O)C[n+]1cccc(C=NO)c1	/	/	/	/	0	/	/	/
O=C(NN=Cc1ccc(Cl)cc1Cl)C(=O)NC1CC1	/	/	/	/	2	/	/	/
NC(=S)NN=Cc1c[nH]c2ccccc12	/	/	/	/	7	/	/	/
CCOC(=O)COc1cccc2c(=O)n(CC(=O)NCc3ccc(F)cc3)ccc12	51*	-6	0	-5	-6	-6	74	i
COc1ccc(C(=O)NNC(=O)c2ccccn2)cc1	-4	-10	0	13	-2	-12	/	/
O=C1CCC(=O)N1c1nc2nc(-c3ccccc3)cc(=O)n2[nH]1	43*	-11	0	-12	0	-10	120	i
Cc1ccc(SCc2[nH]nc3c2C2(C(=O)Nc4ccc([N+](=O)[O-])cc42)C(C#N)=C(N)O3)cc1 (stereo not drawn)	84*	3	0	-3	5	7	113	i
CN(C)CCCn1c(SCC(=O)N2c3ccccc3Sc3ccccc32)nc2ccccc2c1=O	49*	-12	0	1	9	-6	59	i
